# Screening data as filed in PubChem BioAssay.
# Hits are enriched below; roughly 1.5% of the tested compounds scored in any of these assays.
# CCR6 antag: blocks CCL20-driven beta-arrestin recruitment at human CCR6 | CHO-K1 CCR6 PathHunter beta-arrestin, luminescence, CCL20-stimulated | actives 0.49% (n = 340,000) | AID 493098 | inhibition, % at 20 µM | P51684;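 active means compounds whose inhibition of the agonist-driven luminescence signal at 20 µM reaches about 50%, limit read from the data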;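 further: cells stimulated with CCL20 at 14 nM final; plate controls were DMSO with CCL20 for no effect and DMSO without agonist for full effect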
# Target sequence (P51684 whole entry, looked up): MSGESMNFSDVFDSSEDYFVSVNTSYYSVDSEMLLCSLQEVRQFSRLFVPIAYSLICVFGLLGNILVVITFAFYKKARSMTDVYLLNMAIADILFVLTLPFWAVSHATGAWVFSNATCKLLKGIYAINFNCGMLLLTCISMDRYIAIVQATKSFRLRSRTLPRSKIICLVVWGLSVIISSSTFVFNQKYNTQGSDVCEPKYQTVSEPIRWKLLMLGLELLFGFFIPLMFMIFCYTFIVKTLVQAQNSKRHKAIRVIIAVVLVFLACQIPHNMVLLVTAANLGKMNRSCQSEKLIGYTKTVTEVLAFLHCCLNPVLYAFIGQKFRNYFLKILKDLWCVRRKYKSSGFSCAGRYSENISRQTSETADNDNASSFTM
# APJ antagonist: antagonists of human APJ apelin receptor; CHO-K1 APJ beta-arrestin complementation, luminescence; AID 2521; inhibition, % at 20 µM; P35414; actives 0.32% (n = 330,000);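 active means inhibition above about 40% at 20 µM, limit read from the data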;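 further: cells challenged with 10 nM apelin-13 agonist together with compound; plate controls were apelin-13 plus DMSO wells for no effect and DMSO wells lacking apelin-13 for full effect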
# APJ ag: agonists of human APJ apelin receptor. AID 2520. CHO-K1 APJ PathHunter beta-arrestin, luminescence; 0% DMSO wells, 100% apelin. actives 0.11% (n = 330,000). P35414. activation, % at 20 µM;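 active means activation more than six SD over the plate average, tested at 20 µM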;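 further: 0% = DMSO alone and 100% = apelin-13 at 10 nM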
#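 Assay system – PathHunter CHO-K1 APJ (AGTRL-1) beta-arrestin reporter cells · Compound – one dose, 20 µM compound, 1% DMSO · Timing – compound 90 min 25 °C, reagent 1 h · Measured by – luminescence from split beta-galactosidase complementation, Galacton Star/Emerald II substrate · Measure – beta-arrestin recruitment to APJ as agonist activity, luminescent signal · Benchmarks – DMSO vs Apelin-13 10 nM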
# EBI2 antag: EBI2 (human) antagonism; EBI2 beta-arrestin recruitment, luminescence, 7a,25-OHC stimulated; actives 0.81% (n = 360,000); AID 651636; inhibition, % at 5 µM; P32249; in the data active means inhibition above about 38%;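 further: enzyme fragment complementation signal reports receptor beta-arrestin coupling in cells; 0% = agonist plus DMSO wells and 100% = wells without agonist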
# CXCR6 inh: blocks human CXCR6 beta-arrestin recruitment | CHO-K1 PathHunter CXCR6 beta-arrestin, luminescence | inhibition, % at 20 µM | actives 0.36% (n = 360,000) | AID 602244; in the data active means inhibition above about 34%, passing the limit was not always enough;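 further: antagonist mode with CXCL16 agonist at 10 nM final; 0% = 10 nM CXCL16 with DMSO and 100% = unstimulated wells without agonist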
# APJ ag conf: confirmation of human APJ apelin receptor agonists; AID 2764; activation, % at 20 µM; actives 10% (n = 310); shares compounds with APJ ag; CHO-K1 APJ PathHunter beta-arrestin, luminescence;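 active means activation above 40%, taking the highest of four retests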;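 further: plate controls were DMSO wells for no effect and apelin-13 at 10 nM for full effect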
# * hit, by the source's call; . = not tested or not shown.
SMILES,CCR6 antag,APJ antagonist,APJ ag,EBI2 antag,CXCR6 inh,APJ ag conf
O=c1ccn(Cc2ccccc2)c(SCc2ccccc2)n1,5.6,.,.,4.2,6.6,.
CCOc1cc2[nH]c(=S)n(CCC(=O)N3CCc4ccccc4C3)c(=O)c2cc1OCC,-17.7,-10.8,52.7*,-7.4,-1.8,47.5*
CCCSc1ccc([C@H]2N[C@@](CC(C)C)(C(=O)OC)[C@H]3C(=O)N(CC)C(=O)[C@@H]23)cc1,12.8,9.1,-3.9,15.0,3.3,.
CN(C)S(=O)(=O)c1ccc(-c2csc(N/N=C/c3ccc(O)cc3)n2)cc1,7.0,-98.5,15.5*,-14.5,8.3,-2.5
CC1(Oc2ccc3ccccc3c2)CCN(Cc2ccc(OC(F)(F)F)cc2)C1 (centres undefined),.,.,.,-12.3,-1.8,.
CC(Sc1nn(-c2ccccc2)c(=S)s1)C(=O)NCC1CCCO1 (centres undefined),0.3,-44.7,-2.6,11.8,13.3,.
COc1ccc(CNC(=O)CN2CCC(NC(=O)c3ccccc3C)CC2)cc1,-0.2,22.5,-2.3,6.8,1.8,.
O=c1cc2oc3cc(O)c(O)cc3c(-c3ccccc3O)c-2cc1O,30.1,.,.,1.3,27.8,.
CCC(C)NC(=O)CSC1=Nc2ccccc2C2=NC(CC(=O)NCc3ccc(F)cc3)C(=O)N12 (centres undefined),7.4,-15.7,51.2*,-1.9,-4.0,8.0
Cc1ccccc1C(=O)Nc1ccnn1C1CCN(Cc2ccc(CO)o2)CC1,-5.7,2.4,12.0,-0.6,-2.4,.
CC1Sc2ccc(S(=O)(=O)N3CCC(C(=O)N(C)Cc4ccccc4)CC3)cc2NC1=O (centres undefined),0.9,13.8,1.2,-4.2,2.9,.
Cc1cc(C)n(-c2nc(N(c3ccccc3)c3ccccc3)nc(-n3nc(C)cc3C)n2)n1,17.2,-13.9,36.0*,-86.5,31.9,13.9
Cc1cccc(NC(=O)/C=C/c2ccc([N+](=O)[O-])s2)c1,3.0,.,.,26.4,9.9,.
CC(NC(=O)OCc1ccccc1)C(=O)NCC(=O)NC(Cc1ccc(OC(C)(C)C)cc1)C(=O)OC(C)(C)C (centres undefined),6.7,-1.3,19.3*,16.6,2.0,6.8
COc1ccc(C)cc1S(=O)(=O)N(C)CC(=O)NCc1ccco1,1.4,-27.9,25.4*,-13.6,0.6,25.2
CCN1C(c2ccccc2)=C(c2ccccc2)S/C1=C\C=C1/SC(=S)N(C)C1=O,-30.8,-89.9,115.0*,-14.3,0.2,291.9*
Cc1cc(NS(=O)(=O)c2ccc(NC(=O)Nc3cccc(C(F)(F)F)c3)cc2)no1,-7.6,6.4,0.4,3.4,4.3,.
Cn1c(=O)c2c(ncn2CC(=O)N2CCN(S(=O)(=O)c3ccccc3)CC2)n(C)c1=O,-0.9,3.6,3.6,12.7,-7.9,.
COc1ccc(-c2ccc3c(c2)S(=O)(=O)c2cccc(C(=O)NC4CCCC4)c2C3=O)cc1OC,-3.3,1.0,9.0*,-21.0,3.0,11.2
CCOc1cc(S(=O)(=O)N2CC=C(c3ccc(F)cc3)CC2)c(OCC)cc1-n1cnnn1,8.3,5.2,-8.0,5.8,9.8,.
Cc1ccc(S(=O)(=O)NCc2ccc(C(=O)N3CCN(c4ccc([N+](=O)[O-])cc4)CC3)cc2)cc1,3.0,-18.4,19.0*,-33.7,-10.5,18.6
CCOc1ccc(/C=C2/SC(=O)NC2=S)cc1,21.5,12.7,0.0,-0.5,6.5,.
O=C(CSc1nnc(-c2ccc(Cl)cc2)n1-c1ccc(Cl)cc1)N/N=C/c1ccco1,-33.9,-80.3,18.0*,15.9,-21.7,16.7
CS(=O)(=O)c1cccc(-c2nnc(NC(=O)CCS(=O)(=O)c3ccccc3)o2)c1,3.2,-15.3,3.2,5.5,-17.6,.
CC(C)C[C@@H](C(=O)NC1CCN(Cc2ccccc2)CC1)N1C(=O)N2CCc3c([nH]c4ccccc34)[C@@]2(C)C1=O,21.4,16.0,23.6*,14.0,8.7,25.4
O=C(OCC(=O)N1CCCC1=O)c1cc2ccccc2o1,-1.9,-3.8,15.9*,-8.3,-3.3,14.4
CCOc1cc2[nH]c(=S)n(CCN3CCC(C)CC3)c(=O)c2cc1OCC,13.9,-0.8,27.1*,-0.5,-2.1,13.4
Cc1ccc2nc(N(CCCN(C)C)C(=O)c3ccc(S(=O)(=O)N4CCc5ccccc5C4)cc3)sc2c1,13.0,-40.4,78.7*,7.7,-8.7,46.1*
CCCCCN=C(N)N/N=C/c1c[nH]c2ccc(OC)cc12,54.5*,-20.5,35.0*,4.5,27.3,38.8
